The record followed here is ChEMBL document CHEMBL1127592, “Synthesis and SAR studies of novel triazolopyrimidine derivatives as potent, orally active angiotensin II receptor antagonists” (J Med Chem, 1994).

SMILES strings stand for the structures.

One assay has as its target T1, Type-1 angiotensin II receptor B (Rattus norvegicus, UniProt P29089).
T1 sequence (P29089 whole entry): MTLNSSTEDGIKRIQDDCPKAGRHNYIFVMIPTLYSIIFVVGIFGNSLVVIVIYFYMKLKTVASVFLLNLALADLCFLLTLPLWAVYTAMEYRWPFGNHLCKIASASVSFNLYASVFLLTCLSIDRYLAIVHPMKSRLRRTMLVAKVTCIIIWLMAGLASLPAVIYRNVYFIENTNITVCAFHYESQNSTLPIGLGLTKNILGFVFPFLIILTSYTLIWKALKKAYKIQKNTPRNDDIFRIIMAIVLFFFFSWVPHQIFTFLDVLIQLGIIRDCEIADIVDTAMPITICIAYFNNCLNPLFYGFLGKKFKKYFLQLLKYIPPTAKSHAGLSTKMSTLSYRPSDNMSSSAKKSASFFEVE
The experiment in a line: Displacement of [125I]-Sar1-Ile8-A II from rat adrenal Angiotensin-1 (AT-1) receptor.
Details: not given
For orientation: Ki means a dissociation constant, usually derived from enzyme kinetics or from competition with a known ligand. The low end stands for higher affinity, the high end for lower affinity. In turn, `CCc1nc(C)n2nc(O)nc2c1Cc1ccc(-c2ccccc2-c2nn[nH]n2)cc1` had a Ki of 35 nM.
Consider `CCCCc1nc(C)n2c(S)nnc2c1Cc1ccc(-c2ccccc2-c2nn[nH]n2)cc1`, for which the affinity corresponds to a Ki of 106 nM.
On the same count and under the same terms, for `CCCc1nc(C)n2nc(C(F)(F)F)nc2c1Cc1ccc(-c2ccccc2-c2nn[nH]n2)cc1` the value was 147 nM; for `CCCc1nc(C)n2nc(COC)nc2c1Cc1ccc(-c2ccccc2-c2nn[nH]n2)cc1`, 15 nM; for `CCCc1nc(C)n2nc(NCC(=O)OCC)nc2c1Cc1ccc(-c2ccccc2-c2nn[nH]n2)cc1`, 32 nM.
`CCCc1nc(C)n2nc(S(N)(=O)=O)nc2c1Cc1ccc(-c2ccccc2-c2nn[nH]n2)cc1` yielded a Ki of 11 nM.
As for `CCCc1nc(C)n2nc(CO)nc2c1Cc1ccc(-c2ccccc2-c2nn[nH]n2)cc1`, the Ki turned out to be 5 nM.
`CCCc1nc(C)n2c(O)nnc2c1Cc1ccc(-c2ccccc2-c2nn[nH]n2)cc1` yielded an inhibition constant (Ki) of 10 nM.
Still for that read-out and setting: for `CCCc1nc(C)n2nc(SCC(=O)OCC)nc2c1Cc1ccc(-c2ccccc2-c2nn[nH]n2)cc1` the value was 99 nM; for `Cc1nc(C2CC2)c(Cc2ccc(-c3ccccc3-c3nn[nH]n3)cc2)c2nc(O)nn12`, 82 nM; for `CCCc1ncn2nc(O)nc2c1Cc1ccc(-c2ccccc2-c2nn[nH]n2)cc1`, 46 nM.
On the same count and under the same terms, for `CCCc1nc(C)n2nc(C)nc2c1Cc1ccc(-c2ccccc2-c2nn[nH]n2)cc1` the value was 32 nM; for `CCCc1nc(C)n2ncnc2c1Cc1ccc(-c2ccccc2-c2nn[nH]n2)cc1`, 12 nM.
Same read-out and setting: for `CCCc1nc(CO)n2nc(O)nc2c1Cc1ccc(-c2ccccc2-c2nn[nH]n2)cc1` the value was 10 nM.
Compound `CCCc1nc(C)n2nc(NC)nc2c1Cc1ccc(-c2ccccc2-c2nn[nH]n2)cc1` returned a Ki of 5 nM.
The same measure, in the same setting: for `CCCc1nc(C)n2nc(C(=O)O)nc2c1Cc1ccc(-c2ccccc2-c2nn[nH]n2)cc1` the value was 35 nM; for `CCCc1nc(C)n2nc(S)nc2c1Cc1ccc(-c2ccccc2-c2nn[nH]n2)cc1`, 10 nM.
Same read-out and setting: as for `CCCc1nc(C)n2nc(CC)nc2c1Cc1ccc(-c2ccccc2-c2nn[nH]n2)cc1`, the figure is 8 nM; as for `CCCc1nc(C)n2nc(OC)nc2c1Cc1ccc(-c2ccccc2-c2nn[nH]n2)cc1`, 27 nM; as for `CCCc1nc(C)n2c(=O)n(C)nc2c1Cc1ccc(-c2ccccc2-c2nn[nH]n2)cc1`, 53 nM.
Same read-out and setting: for `CCCc1nc(C)n2nc(SC)nc2c1Cc1ccc(-c2ccccc2-c2nn[nH]n2)cc1` the value was 174 nM.

A further assay concerns Rattus norvegicus. Kind of assay: Change in mean arterial blood pressure in renal artery ligated hypertensive rats, orally dosed at 1 mg/kg. It is filed as functional. The following applies: route oral. The method in brief:
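Male CD Sprague-Dawley rats (250-270 g), left renal artery ligated under ketamine (100 mg/kg ip); catheterized for direct recording 2-3 days before test. Single oral gavage, 3-7 rats/group. MAP recorded before and for 16 h after dosing; value is maximal MAP decrease, mean ± SEM; decrease under 15 mmHg counted as no effect.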
For `CCc1nc(C)n2nc(O)nc2c1Cc1ccc(-c2ccccc2-c2nn[nH]n2)cc1`, the “Change in blood pressure” value is listed as -20.1 mmHg.
With `CCCCc1nc(C)n2c(S)nnc2c1Cc1ccc(-c2ccccc2-c2nn[nH]n2)cc1`, the “Change in blood pressure” value is -24.3 mmHg.
As for `CCCc1nc(C)n2nc(COC)nc2c1Cc1ccc(-c2ccccc2-c2nn[nH]n2)cc1`, the “Change in blood pressure” value is recorded as -13.2 mmHg.
Still for that read-out and setting: as for `CCCc1nc(C)n2nc(NCC(=O)OCC)nc2c1Cc1ccc(-c2ccccc2-c2nn[nH]n2)cc1`, the figure is -5.7 mmHg.
Same read-out and setting: for `CCCc1nc(C)n2nc(S(N)(=O)=O)nc2c1Cc1ccc(-c2ccccc2-c2nn[nH]n2)cc1` the value was -14.5 mmHg; for `CCCc1nc(C)n2nc(CO)nc2c1Cc1ccc(-c2ccccc2-c2nn[nH]n2)cc1`, -25.4 mmHg; for `CCCc1nc(C)n2c(O)nnc2c1Cc1ccc(-c2ccccc2-c2nn[nH]n2)cc1`, -44.6 mmHg.
Still for that read-out and setting: as for `Cc1nc(C2CC2)c(Cc2ccc(-c3ccccc3-c3nn[nH]n3)cc2)c2nc(O)nn12`, the figure is -12.3 mmHg; as for `CCCc1ncn2nc(O)nc2c1Cc1ccc(-c2ccccc2-c2nn[nH]n2)cc1`, -17.9 mmHg.
As to `CCCc1nc(C)n2nc(C)nc2c1Cc1ccc(-c2ccccc2-c2nn[nH]n2)cc1`, the “Change in blood pressure” value is recorded as -17.9 mmHg.
`CCCc1nc(C)n2ncnc2c1Cc1ccc(-c2ccccc2-c2nn[nH]n2)cc1`: the “Change in blood pressure” value is given as -20.1 mmHg.
`CCCc1nc(CO)n2nc(O)nc2c1Cc1ccc(-c2ccccc2-c2nn[nH]n2)cc1`: the “Change in blood pressure” value is reported as -21.5 mmHg.
Turning to `CCCc1nc(C)n2nc(NC)nc2c1Cc1ccc(-c2ccccc2-c2nn[nH]n2)cc1`, the “Change in blood pressure” value was -23.6 mmHg.
Same read-out and setting: for `CCCc1nc(C)n2nc(C(=O)O)nc2c1Cc1ccc(-c2ccccc2-c2nn[nH]n2)cc1` the value was -13.4 mmHg; for `CCCc1nc(C)n2nc(S)nc2c1Cc1ccc(-c2ccccc2-c2nn[nH]n2)cc1`, -19.7 mmHg.
On the same count and under the same terms, as for `CCCc1nc(C)n2nc(CC)nc2c1Cc1ccc(-c2ccccc2-c2nn[nH]n2)cc1`, the figure is -8.9 mmHg; as for `CCCc1nc(C)n2c(=O)n(C)nc2c1Cc1ccc(-c2ccccc2-c2nn[nH]n2)cc1`, -25.1 mmHg; as for `CCCc1nc(C)n2nc(SC)nc2c1Cc1ccc(-c2ccccc2-c2nn[nH]n2)cc1`, -11.8 mmHg.

The test system of another assay is Rattus norvegicus. Kind of assay: Change in systolic arterial blood pressure in renal artery ligated hypertensive rats, orally dosed at 10 mg/kg. The note with it: route oral. It is filed as functional. The method in brief: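 Conscious male CD Sprague-Dawley rats (250-270 g) with left renal artery ligated several days earlier under ketamine. Single oral gavage, 3-8 rats/group. Systolic pressure by indirect tail-cuff sphygmomanometry before and 3 h post-dose; change reported as SAP decrease at 3 h, mean ± SEM.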
For the compound `CCc1nc(C)n2nc(O)nc2c1Cc1ccc(-c2ccccc2-c2nn[nH]n2)cc1`, the “Change in blood pressure” value is -72.8 mmHg.
Still for that read-out and setting: for `CCCCc1nc(C)n2c(S)nnc2c1Cc1ccc(-c2ccccc2-c2nn[nH]n2)cc1` the value was -86.3 mmHg.
Same read-out and setting: for `CCCc1nc(C)n2nc(C(F)(F)F)nc2c1Cc1ccc(-c2ccccc2-c2nn[nH]n2)cc1` the value was -11.8 mmHg.
Take `CCCc1nc(C)n2nc(COC)nc2c1Cc1ccc(-c2ccccc2-c2nn[nH]n2)cc1`: the “Change in blood pressure” value is given as -73.1 mmHg.
Consider `CCCc1nc(C)n2nc(NCC(=O)OCC)nc2c1Cc1ccc(-c2ccccc2-c2nn[nH]n2)cc1`, for which the “Change in blood pressure” value is -73.6 mmHg.
For `CCCc1nc(C)n2nc(S(N)(=O)=O)nc2c1Cc1ccc(-c2ccccc2-c2nn[nH]n2)cc1`, the “Change in blood pressure” value was -61.3 mmHg.
Same read-out and setting: for `CCCc1nc(C)n2nc(CO)nc2c1Cc1ccc(-c2ccccc2-c2nn[nH]n2)cc1` the value was -62.5 mmHg; for `CCCc1nc(C)n2c(O)nnc2c1Cc1ccc(-c2ccccc2-c2nn[nH]n2)cc1`, -87.5 mmHg; for `CCCc1nc(C)n2nc(SCC(=O)OCC)nc2c1Cc1ccc(-c2ccccc2-c2nn[nH]n2)cc1`, -26.4 mmHg.
Still for that read-out and setting: as for `Cc1nc(C2CC2)c(Cc2ccc(-c3ccccc3-c3nn[nH]n3)cc2)c2nc(O)nn12`, the figure is -51.1 mmHg; as for `CCCc1ncn2nc(O)nc2c1Cc1ccc(-c2ccccc2-c2nn[nH]n2)cc1`, -38.3 mmHg; as for `CCCc1nc(C)n2nc(C)nc2c1Cc1ccc(-c2ccccc2-c2nn[nH]n2)cc1`, -71.8 mmHg.
Same read-out and setting: for `CCCc1nc(C)n2ncnc2c1Cc1ccc(-c2ccccc2-c2nn[nH]n2)cc1` the value was -89.7 mmHg; for `CCCc1nc(CO)n2nc(O)nc2c1Cc1ccc(-c2ccccc2-c2nn[nH]n2)cc1`, -40.6 mmHg.
With `CCCc1nc(C)n2nc(NC)nc2c1Cc1ccc(-c2ccccc2-c2nn[nH]n2)cc1`, the “Change in blood pressure” value is -65.3 mmHg.
On the same count and under the same terms, for `CCCc1nc(C)n2nc(C(=O)O)nc2c1Cc1ccc(-c2ccccc2-c2nn[nH]n2)cc1` the value was -36.4 mmHg; for `CCCc1nc(C)n2nc(S)nc2c1Cc1ccc(-c2ccccc2-c2nn[nH]n2)cc1`, -57.8 mmHg.
For the compound `CCCc1nc(C)n2nc(CC)nc2c1Cc1ccc(-c2ccccc2-c2nn[nH]n2)cc1`, the “Change in blood pressure” value is listed as -69 mmHg.
Same read-out and setting: as for `CCCc1nc(C)n2nc(OC)nc2c1Cc1ccc(-c2ccccc2-c2nn[nH]n2)cc1`, the figure is -26.2 mmHg; as for `CCCc1nc(C)n2c(=O)n(C)nc2c1Cc1ccc(-c2ccccc2-c2nn[nH]n2)cc1`, -48.8 mmHg; as for `CCCc1nc(C)n2nc(SC)nc2c1Cc1ccc(-c2ccccc2-c2nn[nH]n2)cc1`, -32.2 mmHg.
